Results on 1 molecule are retold here after ChEMBL document CHEMBL1135423, “Acyl-protected hydroxylamines as spin label generators for EPR brain imaging” (J Med Chem, 2002).

Common to all, as to format: ADME, organism-based
Data set [1] deals with Mus musculus. As to the kind of experiment: Biodistribution in mice as total concentration of both oxidized and reduced forms in liver and animals were sacrificed 10 minutes after dosing, in DMSO sol. The settings on record: in vivo. In outline: (§1)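 Female C3H HenMTV⁻ mice (6-8 weeks old, 22-25 g; three per time point) were given an ip injection of 500 µL of 40 mM compound. They were euthanized at 10 or 60 min. Brain, heart, liver, kidney, spleen and blood were excised and each homogenized in ice-cold PBS. One half of each homogenate received K₃[Fe(CN)₆] (final 1 mM) to oxidize hydroxylamine to nitroxide. Total nitroxide plus hydroxylamine was read from EPR signal intensity.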

Data set [2] deals with Mus musculus. Nature of the data set: Biodistribution of compound (oxidized form) in liver tissue, animals were sacrificed 10 minutes after dosing, in DMSO sol. The settings on record: in vivo. The gist of the method: (§2)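 In female C3H HenMTV⁻ mice (6-8 weeks, 22-25 g; three per time point), compound was injected ip as 500 µL of 40 mM solution. Animals were killed 10 or 60 min later. Brain, heart, liver, kidney, spleen and blood were removed and each homogenized in ice-cold PBS. Nitroxide (oxidized form) was quantified by EPR signal intensity in the half of each homogenate not treated with ferricyanide.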

The test system of data set [3] is Mus musculus. As to the kind of experiment: Biodistribution in mice as total concentration of both oxidized and reduced forms in kidney and animals were sacrificed 10 minutes after dosing, in DMSO sol. The settings on record: in vivo. In outline:
as §1

In data set [4] the test system is Mus musculus. Nature of the data set: Biodistribution in mice as total concentration of both oxidized and reduced forms in spleen tissues, animals were sacrificed 60 minutes after dosing, in DMSO sol. The settings on record: in vivo, 1 h. In outline:
as §1

The test system of data set [5] is Mus musculus. Nature of the data set: Biodistribution of compound (total concentration of both oxidized and reduced forms) in brain tissues, animals were sacrificed 10 minutes after dosing, in DMSO. The settings on record: in vivo. The gist of the method: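 Female C3H HenMTV⁻ mice (6-8 weeks old, 22-25 g; three per time point) got one i.p. injection of 500 µL of 40 mM compound. They were euthanized at 10 or 60 min. Organs and blood were excised and homogenized separately in ice-cold PBS. One half of each homogenate received K₃[Fe(CN)₆] (final 1 mM) to oxidize hydroxylamine. Total nitroxide plus hydroxylamine was quantified by EPR signal intensity.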

Data set [6] concerns Mus musculus. Nature of the data set: Biodistribution in mice as total concentration of both oxidized and reduced forms in heart tissues, animals were sacrificed 60 minutes after dosing, in DMSO sol. Conditions: in vivo, 1 h. The gist of the method:
as §1

The test system of data set [7] is Mus musculus. As to the kind of experiment: Biodistribution of compound (oxidized form) in spleen tissues, animals were sacrificed 60 minutes after dosing, in DMSO sol. The settings on record: in vivo, 1 h. The gist of the method: as §2
The test system of data set [8] is Mus musculus. As to the kind of experiment: Biodistribution of compound (oxidized form) in blood tissue, animals were sacrificed 10 minutes after dosing, in DMSO sol. The settings on record: in vivo. In outline:
as §2

The test system of data set [9] is Mus musculus. As to the kind of experiment: Biodistribution of compound (oxidized form) in brain tissue, animals were sacrificed 10 minutes after dosing, in DMSO sol. The settings on record: in vivo. The gist of the method: as §2
For data set [10], the system named is Mus musculus. As to the kind of experiment: Biodistribution of compound (oxidized form) in heart tissue, animals were sacrificed 10 minutes after dosing, in DMSO sol. The settings on record: in vivo. The gist of the method:
as §2

Data set [11] concerns Mus musculus. Nature of the data set: Biodistribution of compound (oxidized form) in spleen tissue, animals were sacrificed 10 minutes after dosing, in DMSO sol. Conditions: in vivo. In outline: as §2
Data set [12] has as its system Mus musculus. Nature of the data set: Biodistribution of compound (oxidized form) in kidney tissue, animals were sacrificed 10 minutes after dosing, in DMSO sol. The settings on record: in vivo. In outline: as §2
Data set [13] concerns Mus musculus. Nature of the data set: Biodistribution of compound (oxidized form) in kidney tissue, animals were sacrificed 60 minutes after dosing, in DMSO sol. Conditions: in vivo, 1 h. In outline: as §2
For data set [14], the system named is Mus musculus. As to the kind of experiment: Biodistribution of compound (oxidized form) in heart tissue, animals were sacrificed 60 minutes after dosing, in DMSO sol. Conditions: in vivo, 1 h. In outline: as §2
Data set [15] relates to Mus musculus. As to the kind of experiment: Biodistribution in mice as total concentration of both oxidized and reduced forms in spleen and animals were sacrificed 10 minutes after ip administration in DMSO solution. The settings on record: in vivo. In outline:
as §1

For data set [16], the system named is Mus musculus. As to the kind of experiment: Biodistribution of compound (oxidized form) in liver tissues, animals were sacrificed 60 minutes after dosing, in DMSO sol. Conditions: in vivo, 1 h. The gist of the method: as §2
For data set [17], the system named is Mus musculus. As to the kind of experiment: Biodistribution in mice as total concentration of both oxidized and reduced forms in kidney tissues, animals were sacrificed 60 minutes after dosing, in DMSO sol. The settings on record: in vivo, 1 h. The gist of the method:
as §1

Data set [18] relates to Mus musculus. As to the kind of experiment: Biodistribution in mice as total concentration of both oxidized and reduced forms in blood and animals were sacrificed 10 minutes after ip administration in DMSO solution. The settings on record: in vivo. The gist of the method:
as §1

Data set [19] relates to Mus musculus. As to the kind of experiment: Biodistribution in mice as total concentration of both oxidized and reduced forms in blood tissues, animals were sacrificed 60 minutes after dosing, in DMSO sol. The settings on record: in vivo, 1 h. In outline:
as §1

The test system of data set [20] is Mus musculus. As to the kind of experiment: Biodistribution in mice as total concentration of both oxidized and reduced forms in liver tissues, animals were sacrificed 60 minutes after dosing, in DMSO sol. Conditions: in vivo, 1 h. In outline: as §1
Data set [21] concerns Mus musculus. Nature of the data set: Biodistribution of compound (oxidized form) in brain tissue, animals were sacrificed 60 minutes after dosing, in DMSO sol. The settings on record: in vivo, 1 h. In outline:
as §2

Data set [22] relates to Mus musculus. As to the kind of experiment: Biodistribution in mice as total concentration of both oxidized and reduced forms in brain tissues, animals were sacrificed 60 minutes after dosing, in DMSO sol. Conditions: in vivo, 1 h. In outline: as §1
For data set [23], the system named is Mus musculus. Nature of the data set: Biodistribution of compound (oxidized form) in blood tissues, animals were sacrificed 60 minutes after dosing, in DMSO sol. The settings on record: in vivo, 1 h. In outline:
as §2

Data set [24] has as its system Mus musculus. Nature of the data set: Biodistribution in mice as total concentration of both oxidized and reduced forms in heart tissues, animals were sacrificed 10 minutes after dosing, in DMSO sol. The settings on record: in vivo. The gist of the method:
as §1

For the molecule `COC(=O)C1CC(C)(C)N(OC(C)=O)C(C)(C)C1`, the Biodistribution in the data set on Mus musculus [1] was 50 nM (g of tissue)-1; in the data set on Mus musculus [2], 0 nM (g of tissue)-1; with Mus musculus [3] it was 400 nM (g of tissue)-1; in the data set on Mus musculus [4], 25 nM (g of tissue)-1; in the data set with Mus musculus [5] it was 0 nM (g of tissue)-1; with Mus musculus [6], 25 nM (g of tissue)-1. The Biodistribution in the data set with Mus musculus [7] was 0 nM (g of tissue)-1; in the data set with Mus musculus [8] it was 0 nM (g of tissue)-1; in the data set on Mus musculus [9] it was 2 nM (g of tissue)-1; in the data set with Mus musculus [10], 0 nM (g of tissue)-1; in the data set on Mus musculus [11], 0 nM (g of tissue)-1; with Mus musculus [12], 0 nM (g of tissue)-1. Further, the Biodistribution with Mus musculus [13] is 0 nM (g of tissue)-1; in the data set on Mus musculus [14], 0 nM (g of tissue)-1; in the data set with Mus musculus [15], 100 nM (g of tissue)-1; in the data set with Mus musculus [16], 0 nM (g of tissue)-1; in the data set on Mus musculus [17] it was 25 nM (g of tissue)-1; with Mus musculus [18], 100 nM (g of tissue)-1. Besides, the Biodistribution in the data set on Mus musculus [19] was 25 nM (g of tissue)-1; in the data set with Mus musculus [20] it was 30 nM (g of tissue)-1; with Mus musculus [21] it was 5 nM (g of tissue)-1; in the data set on Mus musculus [22], 25 nM (g of tissue)-1; in the data set on Mus musculus [23], 0 nM (g of tissue)-1; in the data set on Mus musculus [24] it was 10 nM (g of tissue)-1.
